Broadly, the IC50 is the concentration that gives 50% inhibition.

This note sets out measurements from ChEMBL document CHEMBL1125010, “Relaxant activity of 4-amido-3,4-dihydro-2H-1-benzopyran-3-ols and 4-amido-2H-1-benzopyrans on guinea pig isolated trachealis” (J Med Chem, 1990).

The species named for experiment [1] is Cavia porcellus. Put plainly: Inhibition of spontaneous tone in Guinea pig tracheal spiral strips. It is filed as functional, Trachea. The method in brief:
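Guinea pig isolated trachealis, spontaneous tone. Relaxation is compared with the response to isoprenaline. IC50 is the concentration giving 50% of the isoprenaline response, read from the dose-response curve. Reported as the geometric mean, generally of four or more determinations.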

The species entered for experiment [2] is Cavia porcellus. Put plainly: Intrinsic activity measured on Guinea pig tracheal spiral strips. It is filed as functional, Trachea. The method in brief: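 Guinea pig isolated trachealis relaxation. Intrinsic activity is the compound's maximum relaxant response divided by the maximum produced by isoprenaline. Reported as an arithmetic mean.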

`CC1(C)C=C(N2CCCCC2=O)c2c(cccc2C(F)(F)F)O1`: the IC50 in experiment [1] (Cavia porcellus, Trachea) is > 20000 nM. In experiment [2], this compound gave an Intrinsic activity of 0.11.

In experiment [1] (Cavia porcellus, Trachea), `CC1(C)C=C(N2CCCCC2=O)c2ccc(C#N)cc2O1` yielded an IC50 of 3960 nM. Besides, in experiment [2], the Intrinsic activity turned out to be 0.86. For the compound `CC1(C)Oc2cc(C#N)ccc2[C@@H](N2CCCCC2=O)[C@@H]1O`, in experiment [1] (Cavia porcellus, Trachea), the half-inhibitory concentration (IC50) was > 17000 nM. The compound further registered an Intrinsic activity in experiment [2] of 0.56. Consider `CC1(C)C=C(N2CCCCC2=O)c2ccc(C(F)(F)F)cc2O1`, for which the 50% inhibitory concentration (IC50) in experiment [1] (Cavia porcellus, Trachea) amounted to 2970 nM. In experiment [2], this compound had an Intrinsic activity of 0.97. For `CC1(C)C=C(n2ccccc2=O)c2cnccc2O1`, the midpoint of inhibition in experiment [1] (Cavia porcellus, Trachea), the IC50, lay at 2100 nM. This compound also had an Intrinsic activity in experiment [2] of 0.93. `CC1(C)Oc2ccc(C(F)(F)F)cc2[C@@H](N2CCCCC2=O)[C@@H]1O` came in with a 50% inhibitory concentration (IC50) in experiment [1] (Cavia porcellus, Trachea) of 58 nM. For the same compound, in experiment [2], the Intrinsic activity was 0.96.

In experiment [1] (Cavia porcellus, Trachea), `CC1(C)Oc2ccc(C#N)cc2[C@@H](N2CCCCC2=O)[C@@H]1O` showed an IC50 of 270 nM. This compound registered an Intrinsic activity in experiment [2] of 0.82. For `CC1(C)C=C(N2CCCCC2=O)c2cc(C(F)(F)F)ccc2O1` the same measures were 650 nM and 0.89. For `CC1(C)C=C(n2ccccc2=O)c2c[n+]([O-])ccc2O1` the same measures were > 20000 nM and 0.01.

With `CC1(C)C=C(N2CCCC2=O)c2cnccc2O1`, the IC50 in experiment [1] (Cavia porcellus, Trachea) amounted to 6700 nM. In experiment [2], this compound had an Intrinsic activity of 0.67. As to `CC1(C)C=C(N2CCC2=O)c2cc(C#N)ccc2O1`, 7500 nM corresponded to half-maximal inhibition in experiment [1] (Cavia porcellus, Trachea) (IC50). The Intrinsic activity in experiment [2] turned out to be 0.91. Take `CC1(C)C=C(n2ccccc2=O)c2cc(C(F)(F)F)ccc2O1`: the half-maximal inhibitory concentration (IC50) in experiment [1] (Cavia porcellus, Trachea) was 56 nM. For the same compound, the Intrinsic activity in experiment [2] came to 0.97. The compound `CCc1ccc2c(c1)[C@@H](N1CCCC1=O)[C@H](O)C(C)(C)O2` had an IC50 in experiment [1] (Cavia porcellus, Trachea) of 2680 nM. Besides, the Intrinsic activity in experiment [2] turned out to be 0.92. On to `CCc1ccc2c(c1)OC(C)(C)[C@@H](O)[C@@H]2N1CCCCC1=O`, for which the IC50 in experiment [1] (Cavia porcellus, Trachea) was found to be 2250 nM. Moreover, in experiment [2], the Intrinsic activity was determined as 0.83. For the compound `CC1(C)Oc2ccc(C#N)cc2[C@@H](N2CCC2=O)[C@@H]1O`, in experiment [1] (Cavia porcellus, Trachea), the IC50 is > 20000 nM. Compound `CC1(C)Oc2ccc(C(F)(F)F)cc2[C@@H](N2CCCC2=O)[C@@H]1O` came in with an IC50 in experiment [1] (Cavia porcellus, Trachea) of 410 nM. Moreover, in experiment [2], the Intrinsic activity came to 0.92. In the case of `CC1(C)C=C(N2CCCC2=O)c2cc(C#N)ccc2O1`, inhibition in experiment [1] (Cavia porcellus, Trachea) was half-maximal at 1570 nM (IC50). Also, the Intrinsic activity in experiment [2] amounted to 0.91. In turn, `CC1(C)C=C(N2CCCCC2=O)c2cc(C#N)ccc2O1` registered an IC50 in experiment [1] (Cavia porcellus, Trachea) of 1100 nM. In experiment [2], this compound came in with an Intrinsic activity of 0.9.

Compound `CC1(C)Oc2ccncc2[C@@H](N2CCCCC2=O)[C@@H]1O` displayed a half-maximal inhibitory concentration (IC50) in experiment [1] (Cavia porcellus, Trachea) of 660 nM. Also, in experiment [2], the Intrinsic activity turned out to be 0.84. For the compound `CC1(C)C=C(N2CCCC2=O)c2ccc(C(F)(F)F)cc2O1`, 5100 nM corresponded to half-maximal inhibition in experiment [1] (Cavia porcellus, Trachea) (IC50). The compound further returned an Intrinsic activity in experiment [2] of 0.97.

In the case of `CC1(C)C=C(N2CCCCC2=O)c2cnccc2O1`, half-maximal inhibition in experiment [1] (Cavia porcellus, Trachea) (IC50) required 2200 nM. Besides, the Intrinsic activity in experiment [2] was found to be 0.92. `CC1(C)Oc2cccc(C(F)(F)F)c2[C@@H](N2CCCCC2=O)[C@@H]1O`: the IC50 in experiment [1] (Cavia porcellus, Trachea) was > 20000 nM. This compound returned an Intrinsic activity in experiment [2] of 0.13. As for `CC1(C)Oc2ccncc2[C@@H](n2ccccc2=O)[C@@H]1O`, in experiment [1] (Cavia porcellus, Trachea), it took 5100 nM to reach half-maximal inhibition (IC50). Also, in experiment [2], the Intrinsic activity was determined as 0.81.

As for `CC1(C)Oc2ccncc2[C@@H](N2CCCC2=O)[C@@H]1O`, in experiment [1] (Cavia porcellus, Trachea), the half-inhibitory concentration (IC50) is 8600 nM. The compound further yielded an Intrinsic activity in experiment [2] of 0.68. The like results for `CC1(C)Oc2cc(C(F)(F)F)ccc2[C@@H](N2CCCC2=O)[C@@H]1O` were, in that order, 730 nM and 0.9.

The compound `Cc1ccc2c(c1)[C@@H](N1CCCCC1=O)[C@H](O)C(C)(C)O2` came in with an IC50 in experiment [1] (Cavia porcellus, Trachea) of 1200 nM. In experiment [2], the Intrinsic activity was 0.92. With `Cc1ccc2c(c1)[C@@H](N1CCCC1=O)[C@H](O)C(C)(C)O2`, the IC50 in experiment [1] (Cavia porcellus, Trachea) was 13500 nM. In addition, the Intrinsic activity in experiment [2] was 0.62. Consider `CC1(C)Oc2ccc(C(F)(F)F)cc2[C@@H](n2ccccc2=O)[C@@H]1O`, for which the IC50 in experiment [1] (Cavia porcellus, Trachea) stood at 540 nM. This compound yielded an Intrinsic activity in experiment [2] of 0.96.

With `CC1(C)Oc2cc(C(F)(F)F)ccc2[C@@H](N2CCCCC2=O)[C@@H]1O` (racemic), 660 nM corresponded to half-maximal inhibition in experiment [1] (IC50). `CC1(C)Oc2cc(C(F)(F)F)ccc2[C@@H](N2CCCCC2=O)[C@@H]1O` (stereo in doubt; (+)24) registered an IC50 in experiment [1] of 360 nM. Also, the Intrinsic activity in experiment [2] turned out to be 0.89. `CC1(C)Oc2cc(C(F)(F)F)ccc2[C@@H](N2CCCCC2=O)[C@@H]1O` (stereo in doubt; (-)24): in experiment [1], half-maximal inhibition (IC50) required 12600 nM. In experiment [2], the Intrinsic activity is recorded as 0.69. In experiment [1] (Cavia porcellus, Trachea), `CC(C)(C)NCC(O)c1ccc(O)c(CO)c1` (centres undefined) [ALBUTEROL] displayed an IC50 of 18 nM. In experiment [2], the Intrinsic activity is on record as 0.98. In experiment [1] (Cavia porcellus, Trachea), `Cn1c(=O)c2[nH]cnc2n(C)c1=O.Cn1c(=O)c2[nH]cnc2n(C)c1=O.NCCN` [AMINOPHYLLINE] had an IC50 of 20100 nM. For the same compound, the Intrinsic activity in experiment [2] stood at 0.54. For `CC1(C)C=C(n2ccccc2=O)c2cc(C#N)ccc2O1` [BIMAKALIM] the same measures were 89 nM and 0.93. Turning to `CC1(C)Oc2ccc(C#N)cc2C(N2CCCC2=O)C1O` (centres undefined) [CROMAKALIM], in experiment [1] (Cavia porcellus, Trachea), the IC50 amounted to 1100 nM. Also, the Intrinsic activity in experiment [2] is listed as 0.89.

The compound `CC1(C)Oc2ccc(C#N)cc2[C@@H](n2ccccc2=O)[C@@H]1O` [EMAKALIM] gave an IC50 in experiment [1] (Cavia porcellus, Trachea) of 760 nM. Moreover, the Intrinsic activity in experiment [2] is 0.96. For `COC(=O)C1=C(C)NC(C)=C(C(=O)OC)C1c1ccccc1[N+](=O)[O-]` [NIFEDIPINE] the same measures were > 20000 nM and 0.49. For `CC(N/C(=N\C#N)Nc1ccncc1)C(C)(C)C` (centres undefined) [PINACIDIL ANHYDROUS] the same measures were 3630 nM and 0.86.
